# Experimental data collected from several papers.
# Protocols differ between the studies behind these lines.
# Target: Insulin-like growth factor 1 receptor (IGF1R, Homo sapiens, UniProt P08069)
SMILES,test,setting,remaining binding
Cc1cc(NC(=O)c2cccc(S(F)(F)(F)(F)F)c2)cc(-n2ccn3nc(-c4cccnc4)cc23)c1,"cell-free assay, competition with immobilised ligand",1 µM,100%
Cc1cnc(Nc2ccc(C(=O)N3CCC(N4CCCC4)CC3)cc2)nc1-c1cc2ccccc2s1,"binding, competition with immobilised ligand",1 µM,45%
COc1cnc(Nc2cccc(S(N)(=O)=O)c2)nc1N1CCN(c2ccccc2)CC1,"binding, competition with immobilised ligand",1 µM,100%
CN(C)c1nccc(-c2cnn3ncccc23)n1,binding,1 µM,100%
COc1ccc2c(c1)O[C@@H](c1ccc(OC)c(OC)c1)C[C@H]2NC(=O)C1(c2ccc3c(c2)OC(F)(F)O3)CC1,"cell-free assay, competition with immobilised ligand",1 µM,90%
CN(C)c1ncc(F)c(-c2cnn3ncccc23)n1,binding,1 µM,100%
c1cncc(-c2cccc(Nc3nccc(NC4CCCCC4)n3)c2)c1,"binding, competition with immobilised ligand",10 µM,67%
O=C(NCC1CCOCC1)c1n[nH]cc1NC(=O)c1c(F)cccc1F,"binding, competition with immobilised ligand",1 µM,96%
O=C1NC(c2ccccn2)Sc2ccccc21 (stereo not shown),"cell-free assay, competition with immobilised ligand",1 µM,80%
O=C(c1ccc(Nc2nccc(-c3cc4ccccc4s3)n2)cc1)N1CCC(N2CCCC2)CC1,"binding, competition with immobilised ligand",1 µM,100%
C[C@@H](c1ccc(-n2cnc3c(N)ncnc32)cc1)N1CCc2nn(C)c(Cc3ccccc3)c2C1=O,"binding, competition with immobilised ligand",0.1 µM,38%
CNC(=O)[C@@H]1CC[C@@H](n2c(-c3ccc4cnccc4c3)nc3ccc(C(=O)NCc4cccc(C(N)=O)c4)cc32)C1,"binding, competition with immobilised ligand",1 µM,100%
CN1CCN(c2cnc3c(C4CCN(C(=O)c5ccc(OC(F)(F)F)cc5N)CC4)ncnc3c2)CC1,"cell-free assay, competition with immobilised ligand",1 µM,100%
CC1CCCN1c1nccc(-c2cnn3ncccc23)n1 (stereo not shown),binding,1 µM,96%
Nc1ncc2c(n1)-c1c([nH]c3ccc(C#CC4CC4)cc13)CCCC2,"binding, competition with immobilised ligand",1 µM,100%
C=CC(=O)N1CCC(C(=O)NCC(=O)N2CCN(c3nc(-c4cnc(N)nc4C(F)F)nc(N4CCOCC4)n3)CC2)CC1,"binding, competition with immobilised ligand",1 µM,100%
CN(CCCC(F)(F)F)c1nccc(-c2cnn3ncccc23)n1,binding,1 µM,100%
O=C(O)c1cc(-c2ccc(C3CCNCC3)cc2)c2ccc(-c3ccc(C(F)(F)F)cc3)cc2c1,"cell-free assay, competition with immobilised ligand",1 µM,95%
N[C@H]1CCN(c2nccc(-c3cnn4ncccc34)n2)C1,binding,1 µM,81%
O=C(c1ccc(Nc2ncc(Cl)c(-c3cc4ccccc4s3)n2)cc1)N1CCC(N2CCCC2)CC1,"binding, competition with immobilised ligand",1 µM,40%
C[C@@H]1CN(c2ccc3ncc(-c4ccc5[nH]nc(C6CC6)c5c4)n3n2)C[C@H](C)O1,"binding, competition with immobilised ligand",0.5 µM,100%
Cc1nc(C2CCN(C(=O)c3ccc(OC(F)(F)F)cc3N)CC2)c2ncc(N3CCN(C)CC3)cc2n1,"cell-free assay, competition with immobilised ligand",1 µM,91%
CC(C)(C)c1ccc(-c2nc(CBr)nn2-c2cccc(O)c2)cc1,"cell-free assay, competition with immobilised ligand",10 µM,95%
C[C@@H]1CCN(c2nccc(-c3cnn4ncccc34)n2)C1,binding,1 µM,53%
CSc1cccnc1N1CCN(Cc2nc3ccccc3[nH]2)CC1,"cell-free assay, competition with immobilised ligand",1 µM,100%
